In ChEMBL document CHEMBL3259528, “Exploring 5-nitrofuran derivatives against nosocomial pathogens: synthesis, antimicrobial activity and chemometric analysis” (2014):
≈ marks a conversion by molar mass, not a printed value. Calls of active or inactive are those of the source. The rule behind the calls is not given here.

What was measured:
Staphylococcus aureus [1] = experiment: Antimicrobial activity against Staphylococcus aureus ATCC 29213 after 24 to 48 hrs by two-fold broth microdilution method; assay type: functional
Staphylococcus aureus [2] = experiment: Antimicrobial activity against multidrug-resistant Staphylococcus aureus VISA3 […] by two-fold broth microdilution method; assay type: functional
Serratia marcescens [3] = experiment: Antimicrobial activity against Serratia marcescens ATCC 14576 at 128 uM after 24 to 48 hrs by two-fold broth microdilution method; assay type: functional, organism-based
Outline: (§1)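 Antibacterial microdilution in CAMH, inoculum 0.5 McFarland diluted in saline/CAMH, 35 °C for 18 h, with further reads at 24 and 48 h. Activity is scored at the maximum tested concentration, 128 µM. Triplicate.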

Candida albicans [4] = experiment: Antimicrobial activity against Candida albicans ATCC 537Y at 64 uM after 48 hrs by two-fold broth microdilution method; assay type: functional, organism-based
Outline: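 Single top concentration of the antifungal microdilution: RPMI 1640, inoculum 0.5 McFarland diluted in saline/RPMI, 35 °C for 48 h. Activity is judged at the highest tested level, 64 µM. Run in triplicate.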

Klebsiella pneumoniae = experiment: Antimicrobial activity against Klebsiella pneumoniae ATCC 700603 at 128 uM after 24 to 48 hrs by two-fold broth microdilution method; assay type: functional, organism-based; outline: as §1
Staphylococcus aureus [5] = experiment: Antimicrobial activity against Staphylococcus aureus ATCC 29213 after 18 hrs by modified broth microdilution method; assay type: functional
Outline: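 PGI90, the concentration giving 90% growth inhibition, fitted with an exponential growth curve from at least seven concentrations of the MIC assay. Inhibition % = [(Ac − Ap)/Ac] × 100 from A620 of drug-free control versus drug-treated culture. Checked by a modified broth microdilution (Phase 2).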

Escherichia coli [6] = experiment: Antimicrobial activity against Escherichia coli ATCC 25922 at 128 uM after 24 to 48 hrs by two-fold broth microdilution method; assay type: functional, organism-based; outline: as §1
Enterobacter cloacae = experiment: Antimicrobial activity against Enterobacter cloacae ATCC 23355 at 128 uM after 24 to 48 hrs by two-fold broth microdilution method; assay type: functional, organism-based; outline: as §1
Enterococcus faecalis = experiment: Antimicrobial activity against Enterococcus faecalis ATCC 29212 after 24 to 48 hrs by two-fold broth microdilution method; assay type: functional
Serratia marcescens [7] = experiment: Antimicrobial activity against Serratia marcescens ATCC 14576 after 24 to 48 hrs by two-fold broth microdilution method; assay type: functional
Candida albicans [8] = experiment: Antimicrobial activity against Candida albicans ATCC 537Y after 48 hrs by two-fold broth microdilution method; assay type: functional
Outline: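 Two-fold serial dilutions in RPMI 1640 per CLSI M27-A2. Stocks in DMSO/RPMI 1:20 v/v. Test range 1.0–64 µM. Inoculum set to 0.5 McFarland, then diluted in saline and RPMI 1640. Plates held at 35 °C for 48 h. MIC is the lowest concentration giving prominent growth reduction. Run in triplicate.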

Escherichia coli [9] = experiment: Antimicrobial activity against Escherichia coli ATCC 25922 after 24 to 48 hrs by two-fold broth microdilution method; assay type: functional

| SMILES | MIC (Staphylococcus aureus [1]) [µM] | MIC (Staphylococcus aureus [2]) [µM] | Activity (Serratia marcescens [3]) | Activity (Candida albicans [4]) | Activity (Klebsiella pneumoniae) | log(1/MIC>90) (Staphylococcus aureus [5]) | Activity (Escherichia coli [6]) | MIC90 (Staphylococcus aureus [1]) [µM] | Activity (Enterobacter cloacae) | MIC (Enterococcus faecalis) [µM] | MIC90 (Enterococcus faecalis) [µM] | MIC (Serratia marcescens [7]) [µM] | MIC90 (Serratia marcescens [7]) [µM] | MIC (Candida albicans [8]) [µM] | MIC90 (Candida albicans [8]) [µM] | MIC (Escherichia coli [9]) [µM] | MIC90 (Escherichia coli [9]) [µM] |
| --- | --- | --- | --- | --- | --- | --- | --- | --- | --- | --- | --- | --- | --- | --- | --- | --- | --- |
| CN[C@H](CC(C)C)C(=O)N[C@H]1C(=O)N[C@@H](CC(N)=O)C(=O)N[C@H]2C(=O)N[C@H]3C(=O)N[C@H](C(=O)N[C@H](C(=O)O)c4cc(O)cc(O)c4-c4cc3ccc4O)[C@H](O)c3ccc(c(Cl)c3)Oc3cc2cc(c3O[C@@H]2O[C@H](CO)[C@@H](O)[C@H](O)[C@H]2O[C@H]2C[C@](C)(N)[C@H](O)[C@H](C)O2)Oc2ccc(cc2Cl)[C@H]1O [VANCOMYCIN] | < 20 | 2 (≈ 2.9 µg/mL) |  |  |  |  |  |  |  |  |  |  |  |  |  |  |  |
| CCCCc1ccc(C(=O)N/N=C/c2ccc([N+](=O)[O-])o2)cc1 | 2 (≈ 0.631 µg/mL) | 2 (≈ 0.631 µg/mL) | inactive | inactive | inactive | 5.74 | inactive | 1.8 (≈ 0.568 µg/mL) | inactive | 32 (≈ 10.1 µg/mL) | 55.9 (≈ 17.6 µg/mL) |  |  |  |  |  |  |
| CCOc1ccc(C(=O)N/N=C/c2ccc([N+](=O)[O-])o2)cc1 | 2 (≈ 0.607 µg/mL) |  | inactive | inactive | inactive | 5.43 | inactive | 3.7 (≈ 1.12 µg/mL) | inactive | 32 (≈ 9.7 µg/mL) | 34.9 (≈ 10.6 µg/mL) |  |  |  |  |  |  |
| CCOc1ccc(C2=NN(C(C)=O)C(c3ccc([N+](=O)[O-])o3)O2)cc1 (centres undefined) | 8 (≈ 2.76 µg/mL) |  |  |  | inactive | 5.09 |  | 8.14 (≈ 2.81 µg/mL) | inactive |  |  | 64 (≈ 22.1 µg/mL) | 85.7 (≈ 29.6 µg/mL) | 8 (≈ 2.76 µg/mL) | 8.39 (≈ 2.9 µg/mL) | 64 (≈ 22.1 µg/mL) | 78.6 (≈ 27.1 µg/mL) |
| CC(=O)N1N=C(c2ccc(Cl)cc2Cl)OC1c1ccc([N+](=O)[O-])o1 (centres undefined) | 4 (≈ 1.48 µg/mL) |  |  |  | inactive | 5.21 |  | 6.12 (≈ 2.27 µg/mL) | inactive | 32 (≈ 11.8 µg/mL) | 31.7 (≈ 11.7 µg/mL) | 64 (≈ 23.7 µg/mL) | 85.7 (≈ 31.7 µg/mL) | 32 (≈ 11.8 µg/mL) | 42.2 (≈ 15.6 µg/mL) | 64 (≈ 23.7 µg/mL) | 86.1 (≈ 31.9 µg/mL) |
| CC(=O)N1N=C(c2ccc(Cl)cc2)OC1c1ccc([N+](=O)[O-])o1 (centres undefined) | 4 (≈ 1.34 µg/mL) | 4 (≈ 1.34 µg/mL) | inactive | inactive | inactive | 5.26 |  | 5.45 (≈ 1.83 µg/mL) | inactive |  |  |  |  |  |  | 64 (≈ 21.5 µg/mL) | 88.7 (≈ 29.8 µg/mL) |
| N#Cc1ccc(C(=O)N/N=C/c2ccc([N+](=O)[O-])o2)cc1 | 4 (≈ 1.14 µg/mL) |  |  | inactive | inactive | 5.27 |  | 5.35 (≈ 1.52 µg/mL) | inactive | 32 (≈ 9.1 µg/mL) | 40.4 (≈ 11.5 µg/mL) | 64 (≈ 18.2 µg/mL) | 111 (≈ 31.5 µg/mL) |  |  | 64 (≈ 18.2 µg/mL) | 97.3 (≈ 27.7 µg/mL) |
| CC(=O)N1N=C(c2ccc(C(F)(F)F)cc2)OC1c1ccc([N+](=O)[O-])o1 (centres undefined) | 4 (≈ 1.48 µg/mL) | 4 (≈ 1.48 µg/mL) | inactive | inactive | inactive | 5.25 | inactive | 5.6 (≈ 2.07 µg/mL) | inactive |  |  |  |  |  |  |  |  |
| CC(=O)N1N=C(c2ccc(C#N)cc2)OC1c1ccc([N+](=O)[O-])o1 (centres undefined) | 2 (≈ 0.653 µg/mL) | 4 (≈ 1.31 µg/mL) |  |  | inactive | 5.41 |  | 3.89 (≈ 1.27 µg/mL) | inactive | 64 (≈ 20.9 µg/mL) | 75.2 (≈ 24.5 µg/mL) | 64 (≈ 20.9 µg/mL) | 96.3 (≈ 31.4 µg/mL) | 32 (≈ 10.4 µg/mL) | 47.6 (≈ 15.5 µg/mL) | 32 (≈ 10.4 µg/mL) | 43.1 (≈ 14.1 µg/mL) |
| O=C(N/N=C/c1ccc([N+](=O)[O-])o1)c1ccc(F)cc1 | 2 (≈ 0.554 µg/mL) |  |  |  | inactive | 5.18 |  | 6.64 (≈ 1.84 µg/mL) | inactive | 64 (≈ 17.7 µg/mL) | 71.2 (≈ 19.7 µg/mL) | 64 (≈ 17.7 µg/mL) | 104 (≈ 28.9 µg/mL) | 32 (≈ 8.87 µg/mL) | 57 (≈ 15.8 µg/mL) | 32 (≈ 8.87 µg/mL) | 44.1 (≈ 12.2 µg/mL) |
| CCCCOc1ccc(C(=O)N/N=C/c2ccc([N+](=O)[O-])o2)cc1 | 2 (≈ 0.663 µg/mL) |  | inactive | inactive | inactive | 5.38 | inactive | 4.14 (≈ 1.37 µg/mL) | inactive | 16 (≈ 5.3 µg/mL) | 24.1 (≈ 7.97 µg/mL) |  |  |  |  |  |  |
| CC(=O)N1N=C(c2ccc(Cl)c(Cl)c2)OC1c1ccc([N+](=O)[O-])o1 (centres undefined) | 4 (≈ 1.48 µg/mL) | 4 (≈ 1.48 µg/mL) | inactive | inactive | inactive | 5.33 | inactive | 4.63 (≈ 1.71 µg/mL) | inactive |  |  |  |  |  |  |  |  |
| CC(C)(C)c1ccc(C(=O)N/N=C/c2ccc([N+](=O)[O-])o2)cc1 | 4 (≈ 1.26 µg/mL) |  | inactive | inactive | inactive | 5.28 | inactive | 5.28 (≈ 1.66 µg/mL) | inactive | 32 (≈ 10.1 µg/mL) | 59.8 (≈ 18.9 µg/mL) |  |  |  |  |  |  |
| COc1ccc(C2=NN(C(C)=O)C(c3ccc([N+](=O)[O-])o3)O2)cc1 (centres undefined) | 8 (≈ 2.65 µg/mL) |  | inactive | inactive | inactive | 4.96 | inactive | 10.9 (≈ 3.6 µg/mL) | inactive |  |  |  |  |  |  |  |  |
| CC(=O)N1N=C(c2ccc([N+](=O)[O-])cc2)OC1c1ccc([N+](=O)[O-])o1 (centres undefined) | 4 (≈ 1.39 µg/mL) |  |  |  | inactive | 5.14 |  | 5.78 (≈ 2 µg/mL) | inactive | 32 (≈ 11.1 µg/mL) | 57.3 (≈ 19.8 µg/mL) | 64 (≈ 22.2 µg/mL) | 90.5 (≈ 31.3 µg/mL) | 32 (≈ 11.1 µg/mL) | 44.6 (≈ 15.4 µg/mL) | 32 (≈ 11.1 µg/mL) | 54.6 (≈ 18.9 µg/mL) |
| CC(=O)N1N=C(c2ccc(Br)cc2)OC1c1ccc([N+](=O)[O-])o1 (centres undefined) | 4 (≈ 1.52 µg/mL) | 8 (≈ 3.04 µg/mL) | inactive | inactive | inactive | 5.29 | inactive | 5.13 (≈ 1.95 µg/mL) | inactive |  |  |  |  |  |  |  |  |
